Bioassay records deposited in PubChem by several laboratories.
Cl transport mod – KCC2 (human) Cl- transport modulation | Q9H2X9 | KCC2 cells, thallium flux FluoZin-2 fluorescence | B-score of Tl+ flux slope (higher = more flux/activation; lower = inhibition) at 10 µM | hit rate 2.2% among 190,000;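 active = thallium flux slope and its plate-corrected score both differing from the plate sample mean at a set confidence after two filtering rounds, in either direction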;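 note: slope of fluorescence scaled to starting intensity during 10 to 20 s after thallium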
Target sequence (Q9H2X9 whole entry, looked up): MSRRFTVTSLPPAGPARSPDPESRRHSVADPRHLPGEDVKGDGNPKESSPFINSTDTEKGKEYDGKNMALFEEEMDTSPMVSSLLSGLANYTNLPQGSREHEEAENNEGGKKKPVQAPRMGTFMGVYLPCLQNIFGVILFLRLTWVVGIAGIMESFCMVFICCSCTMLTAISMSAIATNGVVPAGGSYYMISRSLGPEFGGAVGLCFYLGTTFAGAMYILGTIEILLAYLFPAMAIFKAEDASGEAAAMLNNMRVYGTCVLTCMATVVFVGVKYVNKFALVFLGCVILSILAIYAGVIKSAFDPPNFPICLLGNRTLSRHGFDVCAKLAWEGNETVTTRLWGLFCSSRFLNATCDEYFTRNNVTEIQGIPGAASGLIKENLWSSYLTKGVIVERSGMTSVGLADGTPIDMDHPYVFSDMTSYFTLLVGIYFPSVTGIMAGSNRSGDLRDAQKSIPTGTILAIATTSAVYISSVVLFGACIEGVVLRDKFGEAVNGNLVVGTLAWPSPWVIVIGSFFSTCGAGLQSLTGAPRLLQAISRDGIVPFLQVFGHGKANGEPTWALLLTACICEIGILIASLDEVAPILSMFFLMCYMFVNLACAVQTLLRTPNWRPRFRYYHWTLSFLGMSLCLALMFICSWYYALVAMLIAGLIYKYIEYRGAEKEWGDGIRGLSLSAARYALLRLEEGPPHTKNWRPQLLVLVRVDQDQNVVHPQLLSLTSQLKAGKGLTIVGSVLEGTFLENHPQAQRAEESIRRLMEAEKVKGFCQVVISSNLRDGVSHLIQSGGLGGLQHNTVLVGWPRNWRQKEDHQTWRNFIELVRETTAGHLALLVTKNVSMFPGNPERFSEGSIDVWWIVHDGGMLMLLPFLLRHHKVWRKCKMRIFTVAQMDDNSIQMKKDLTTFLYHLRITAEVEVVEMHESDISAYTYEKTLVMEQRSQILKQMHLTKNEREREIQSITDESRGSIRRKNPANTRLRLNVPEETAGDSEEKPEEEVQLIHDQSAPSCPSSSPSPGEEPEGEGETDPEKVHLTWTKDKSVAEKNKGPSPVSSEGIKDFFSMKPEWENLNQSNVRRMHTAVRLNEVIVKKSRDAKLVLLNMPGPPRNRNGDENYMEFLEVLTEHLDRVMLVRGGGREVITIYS
DTT redox prof – compounds producing H2O2 with reducing agent – biochemical, NIH compound library profiling, artefact control for MLSCN library redox annotation, primary screen. DTT-dependent redox cycling H2O2, phenol red/HRP absorbance; 100% = 100 µM peroxide control, 0% = buffer. activation, % at 10 µM. hit rate 0.03% among 200,000. AID 878;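 active = activation of at least 50% relative to the plate's high and low controls in the primary single-dose screen; inactive = activation below 50%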;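 note: compound incubated with DTT at 0.8 mM final as the reducing agent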
b-catenin transl – alters nuclear translocation of beta-catenin in HeLa cells; immunofluorescence imaging; nuclear translocation activity, % at 5 µM; hit rate 0.3% among 190,000;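 active = nuclear translocation activity above 50% at 5 µM, with a well cell count of 50 or more; inconclusive = wells under 50 cells across six images, flagged as toxic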;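 note: per-cell ratio of nuclear to cytoplasmic median beta-catenin stain intensity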
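assay system = human HeLa cells, endogenous beta-catenin | times = compound treatment 24 h, 37°C, 5% CO2 | detection = Anti-beta-catenin immunofluorescence on PFA-fixed, Triton-permeabilized cells, DAPI nuclei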
ROMK primary – modulators of human ROMK potassium channel. P48048. Tet-inducible ROMK, thallium flux fluorescence; actives lie on both sides. AID 1918. hit rate 2% among 130,000. B-score at 10 µM;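 active = signal ratio slope over the read window, or its plate-corrected B-score, at least 3 SD from the plate mean, either direction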;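 note: B-score of the F/F0 ratio slope over 7 to 12 s after thallium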
MT stabilize HCS – stabilizes microtubules in HeLa cells | HeLa tubulin immunostaining HCS, 24 h; share of cells brighter than vehicle mean+2SD | AID 2205 | % tubulin-high responders, % at 10 µM | hit rate 0.83% among 200,000;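 active = plate Z-score above 3 for both tubulin-high and condensed-nucleus cell shares, with cell loss under 80%, at 10 µM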;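 note: anti alpha tubulin signal scored within the nucleus-defined area of each cell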
KCC2 sec1 – KCC2 (human) modulation, secondary assay; shares compounds with Cl transport mod; HEK293-KCC2, thallium flux, FluoZin2 fluorescence; hits give high values; normalised thallium flux (F/F0 slope) at 10 µM; hit rate 15% among 3,700;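 active = thallium flux slope above the same plate's solvent-only control mean plus 3 SD; inconclusive = the two replicate wells disagree; inactive = no significant difference from solvent-only control wells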
KCC2 bumet counter – thallium flux despite bumetanide block in KCC2 cells, secondary assay 3. HEK293-KCC2 + bumetanide/ouabain, thallium flux FluoZin2; hits give high values. shares compounds with Cl transport mod. normalized thallium flux at 10 µM. hit rate 49% among 3,700;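 active = thallium entry rate above the same plate's blocked-transporter control wells by more than 3 SD; inconclusive = the two repeat wells disagree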;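 note: raw slope of fluorescence over initial fluorescence between 10 and 20 s after thallium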
KCC2 secondary2 – KCC2 (human) modulation, second secondary assay; shares compounds with Cl transport mod; HEK293-KCC2, thallium flux FluoZin2 fluorescence; actives lie on both sides; F/F0 rise rate, 10–20 s post-thallium; normalized thallium flux at 10 µM; hit rate 23% among 3,700;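 active = thallium flux slope more than 3 SD above or below the plate's solvent-only control mean, mostly below; inconclusive = the two repeat wells disagreed; inactive = no significant shift from solvent-only controls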
HEK293 Tl flux – acts in parental HEK cells, KCC2 counter-screen; shares compounds with Cl transport mod; HEK293 parental cells, thallium flux FluoZin2, ouabain; baseline-ratio fluorescence slope, 10–20 s after thallium; thallium flux rate (normalised fluorescence) at 10 µM; hit rate 46% among 3,700; AID 1716;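 active = thallium flux rate significantly above the same plate's solvent-only control wells, beyond their mean plus 3 SD; inconclusive = the two replicate wells gave conflicting results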
KCC2 ouabain – modulates human KCC2 on retest with ouabain. shares compounds with Cl transport mod. HEK293-KCC2, thallium flux FluoZin2 fluorescence; bidirectional: low = inhibitor, high = activator. raw Tl+ flux slope (below DMSO = inhibition, above = activation) at 10 µM. hit rate 48% among 3,700;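 active = thallium flux slope beyond 3 SD from same-plate DMSO control mean in most replicates, usually higher, sometimes lower; inconclusive = repeat tests gave conflicting results; inactive = no significant difference from controls in most replicates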;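 note: slope of initial-normalized fluorescence between seconds 10 and 20 after thallium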
HEK293 Tl flux2 – parental HEK flux effect, counter-screen 2; shares compounds with Cl transport mod; HEK293 parental, thallium flux FluoZin-2 fluorescence slope; thallium flux slope at 10 µM; hit rate 33% among 3,700;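 active = thallium flux slope above the same plate's solvent-control mean plus 3 SD in both duplicate wells; inconclusive = duplicate wells that disagreed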;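 note: run without ouabain in cells lacking the KCC2 cotransporter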
Of the large screens only hits and unclear results are named; the others gave an inactive call (follow-up assays come after a bar, where shown). In the library only some 3.7% were active in any assay of this set; here they are far more common.

Cc1[nH]n2c(=O)c3c(nc2c1-c1ccccc1)CCC3	none (no result: b-catenin transl, ROMK primary)
Cc1cc2occ(CC(=O)OCC(=O)Nc3sc4c(c3C#N)CCC(C)C4)c2cc1C (stereo not drawn)	none
CCC(C)Nc1nc2c(c(=O)n(C)c(=O)n2C)n1C (stereo not drawn)	none (no result: DTT redox prof, ROMK primary, MT stabilize HCS)
COc1ccc(-c2nn(-c3ccccc3)cc2/C=N/n2cnnc2)cc1OC	none (no result: b-catenin transl)
O=C(N/N=C/c1cc(Br)cc(Br)c1O)c1ccncc1	Cl transport mod -4.52 (no result: ROMK primary) | KCC2 sec1 inactive | KCC2 bumet counter 0.000551 | KCC2 secondary2 0.0171 | HEK293 Tl flux 0.00277 | KCC2 ouabain 0.0078 | HEK293 Tl flux2 0.00456
COCC(C)n1c(C)cc(C(=O)CSc2ccc(NC(C)=O)cc2)c1C (stereo not drawn)	Cl transport mod -5.84 | KCC2 sec1 inactive | KCC2 bumet counter inactive | KCC2 secondary2 inactive | HEK293 Tl flux inactive | KCC2 ouabain inactive | HEK293 Tl flux2 inactive
O=C(C1CC12CCCC2)N1CCC(CO)(Cc2ccccc2Cl)CC1 (stereo not drawn)	none (no result: Cl transport mod)
CCN(C(=O)COC(=O)c1ccc(S(=O)(=O)N2CCCc3ccccc32)cc1)C1CCS(=O)(=O)C1 (stereo not drawn)	none
CC(C)(C)c1cccc(C2(O)C(=O)c3ccccc3C2=O)c1O	none (no result: DTT redox prof, ROMK primary, MT stabilize HCS)
O=C(Cc1csc(Nc2nc(=S)[nH]c3ccccc23)n1)N1CCN(c2cccc(C(F)(F)F)c2)CC1	Cl transport mod 11.8 | KCC2 sec1 inactive | KCC2 bumet counter 0.0142 | KCC2 secondary2 inactive | HEK293 Tl flux 0.0222 | KCC2 ouabain 0.0273 | HEK293 Tl flux2 0.0182
Cc1cc(NC(=O)c2ccc(S(=O)(=O)N3CCCC3)cc2)nc2c1c(=O)oc1ccccc12	none (no result: Cl transport mod) | KCC2 sec1 inactive | KCC2 bumet counter inactive | KCC2 secondary2 inactive | HEK293 Tl flux inactive | KCC2 ouabain inactive | HEK293 Tl flux2 inconclusive
FC(F)(F)c1ccc(Cl)c(NC(=S)NC2CC2)c1	Cl transport mod 4.17 | KCC2 sec1 inactive | KCC2 bumet counter inactive | KCC2 secondary2 inactive | HEK293 Tl flux inactive | KCC2 ouabain inactive | HEK293 Tl flux2 inactive
O=C(c1cc(S(=O)(=O)N2CCC3(CC2)OCCO3)ccc1F)N1CCCCC1	none (no result: b-catenin transl)
COCCNC(=O)C1CC(c2cccc(OC)c2)=NO1 (stereo not drawn)	none (no result: ROMK primary)
Cc1cc(C)cc(NC(=O)c2c(C)nc3ccccn23)c1	none (no result: Cl transport mod)
C=CCn1c(Cc2cccs2)nnc1SCC(=O)c1ccc2ccccc2c1	Cl transport mod -5.95 (no result: ROMK primary) | KCC2 sec1 inactive | KCC2 bumet counter inconclusive | KCC2 secondary2 0.0272 | HEK293 Tl flux inactive | KCC2 ouabain 0.0143 | HEK293 Tl flux2 inactive
COc1ccc(CCN=C(N)NS(=O)(=O)c2ccc(C)c(C)c2)cc1	none (no result: ROMK primary)
COc1ccc(C2C(C#N)=C(N)Oc3cc(C)[nH]c(=O)c32)c(OC)c1OC (stereo not drawn)	none (no result: Cl transport mod) | KCC2 sec1 inactive | KCC2 bumet counter inactive | KCC2 secondary2 inactive | HEK293 Tl flux inactive | KCC2 ouabain inactive | HEK293 Tl flux2 inactive
COc1cccc(-c2ccc(=O)n(CC(=O)Nc3ccc(S(=O)(=O)NCC(C)C)cc3)n2)c1	none
O=C(CSc1nc2cc(Cl)ccc2c(=O)n1Cc1ccco1)Nc1ccc(S(=O)(=O)N2CCOCC2)cc1	Cl transport mod 4.4 | KCC2 sec1 inactive | KCC2 bumet counter 0.014 | KCC2 secondary2 inactive | HEK293 Tl flux 0.018 | KCC2 ouabain inconclusive | HEK293 Tl flux2 0.015
Cc1c(-c2ccccc2)oc2c(C(=O)OCC(=O)Nc3ccc(C(N)=O)cc3)cccc2c1=O	Cl transport mod -5 (no result: DTT redox prof, b-catenin transl, ROMK primary) | KCC2 sec1 inactive | KCC2 bumet counter inactive | KCC2 secondary2 inactive | HEK293 Tl flux inconclusive | KCC2 ouabain 0.016 | HEK293 Tl flux2 inactive
CCc1cc2ccc(OC)cc2nc1SCC(=O)N1CCN(C(=O)c2ccco2)CC1	Cl transport mod -4.1 (no result: DTT redox prof, ROMK primary, MT stabilize HCS) | KCC2 sec1 inactive | KCC2 bumet counter inactive | KCC2 secondary2 0.024 | HEK293 Tl flux 0.0052 | KCC2 ouabain 0.012 | HEK293 Tl flux2 0.0084
N#Cc1c(-c2ccccc2)nc(-c2ccccc2)nc1N1CCOCC1	none
COCCNC(=O)Cn1cc(C(=O)c2ccco2)c2ccccc21	none
CCn1nc(C(=O)OCC(=O)N2CC(=O)Nc3ccccc32)c2ccccc2c1=O	none
CCCCC(=O)NC(=S)NNC(=O)c1ccc(OC)cc1	Cl transport mod 27 | KCC2 sec1 0.021 | KCC2 bumet counter 0.053 | KCC2 secondary2 inactive | HEK293 Tl flux inconclusive | KCC2 ouabain 0.039 | HEK293 Tl flux2 inconclusive
Cc1ccc(S(=O)(=O)NC(=O)Nc2cc(C)ccc2F)cc1	Cl transport mod -10.9 (no result: ROMK primary) | KCC2 sec1 inactive | KCC2 bumet counter inconclusive | KCC2 secondary2 inactive | HEK293 Tl flux inconclusive | KCC2 ouabain inactive | HEK293 Tl flux2 inactive
CCCCN1C(=O)N(C)C2NC(=S)NC21 (stereo not drawn)	none (no result: DTT redox prof, ROMK primary, MT stabilize HCS)
O=C(Cn1cnc2c(nnn2Cc2ccc(F)cc2)c1=O)N1CCN(c2ccccc2)CC1	none (no result: Cl transport mod) | KCC2 sec1 inactive | KCC2 bumet counter inactive | KCC2 secondary2 0.024 | HEK293 Tl flux inactive | KCC2 ouabain inconclusive | HEK293 Tl flux2 inactive
Cc1c(O)c2cccnc2[nH]c1=O	none
CN(C)CCCNc1ccc(S(N)(=O)=O)cc1[N+](=O)[O-]	Cl transport mod 2.8 | KCC2 sec1 inactive | KCC2 bumet counter inactive | KCC2 secondary2 inactive | HEK293 Tl flux inactive | KCC2 ouabain inactive | HEK293 Tl flux2 inactive
O=C(Nc1ccc2nc3n(c(=O)c2c1)CCCC3)c1cc([N+](=O)[O-])ccc1F	Cl transport mod -3.1 (no result: b-catenin transl, ROMK primary) | KCC2 sec1 inactive | KCC2 bumet counter inactive | KCC2 secondary2 inactive | HEK293 Tl flux inconclusive | KCC2 ouabain inactive | HEK293 Tl flux2 inactive
Cc1cc(C)nc(N2N=C(C(F)(F)F)CC2=O)n1	none (no result: DTT redox prof, ROMK primary, MT stabilize HCS)
